Screens from PubChem.
CHT allo act: CHT positive allosteric modulators, primary screen, cell-based, membrane potential dye, choline EC20. CHT-expressing cells; active compounds read high; LV-AA mutant CHT in HEK293 cells. hit rate 0.49% among 310,000. B-score at 10 µM. AID 488977, 2010. High affinity choline transporter 1 (Homo sapiens), Q9GZV3;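 active means initial fluorescence not abnormally high and integrated response B-score, plate-corrected, over 3 SD above library mean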
Hep lipid drop: inhibitors of hepatocyte lipid droplet formation, primary screen, imaging, high-throughput imaging, BODIPY stain. AML12 mouse hepatocytes, oleate lipid droplets. AID 1656, 2009. inhibition, % at 6.5 µM. hit rate 0.4% among 240,000;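 active means lipid droplet intensity inhibited by at least 50%, with more than 500 cells counted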
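System: AML12 hepatocytes (mouse). Probe or stimulus: oleic acid at 100 µM to induce lipid droplet formation. Times: overnight treatment with compound plus oleate. Detection: Image-based BODIPY and DAPI two-channel analysis. Evaluation: percent inhibition of filter-corrected integrated lipid droplet intensity per well.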
PHOSPHO1 block: PubChem AID 1565 | Phosphoethanolamine/phosphocholine phosphatase (Homo sapiens), Q8TCT1 | recombinant PHOSPHO1, absorbance phosphatase assay | inhibition, % at 13.3 µM | hit rate 1.1% among 290,000; in the data active means inhibition above about 60%
Target sequence (Q8TCT1 whole entry, looked up): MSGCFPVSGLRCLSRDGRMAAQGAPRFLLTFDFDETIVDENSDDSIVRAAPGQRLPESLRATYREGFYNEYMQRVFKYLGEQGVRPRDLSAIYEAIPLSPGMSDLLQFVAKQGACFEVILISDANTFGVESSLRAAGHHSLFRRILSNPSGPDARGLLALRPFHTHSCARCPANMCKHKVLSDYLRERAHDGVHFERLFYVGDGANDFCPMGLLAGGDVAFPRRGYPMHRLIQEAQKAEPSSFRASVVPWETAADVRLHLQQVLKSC
HSF-1 act: HSF-1 activators, primary screen, NIH3T3-HGL cells, MG132 stress, luminescence, single point | activation, % at 9 µM | NIH3T3-HGL HSF-1 luciferase reporter, 8 h; 100% = twice DMSO control signal | hit rate 1.7% among 300,000;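 active means mean replicate activation of at least 50% with a set share of replicates each reaching 50%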;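 further: 0% = median of the neutral control wells and 100% = twice that signal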
HSF1 inhib: HSF1 inhibitors in luciferase reporter cells, primary screen, cell-based, NIH3T3, luminescence; activity change, negative = inhibition, % at 7.5 µM (by protocol); hit rate 0.77% among 300,000; NIH3T3-HGL HSE-luciferase, MG132-induced, luminescence 8 h; active compounds read low; AID 2098, 2009;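 active means more than half of replicate wells show activity change below -50%, luminescence cut by over half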;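 further: luciferase reports HSF-1 transcriptional activity via heat shock element; 0% = median of DMSO wells and -100% = zero luminescence signal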
CHT inh: inhibitors of human choline transporter CHT | High affinity choline transporter 1 (Homo sapiens), Q9GZV3 | CHT-expressing cells, membrane potential dye, choline response; active compounds read low | B-score at 10 µM | hit rate 0.86% among 310,000 | AID 488975, 2010;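 active means B-score over 3 SD under the library average, and starting fluorescence ratio not unusually high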;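 further: choline stimulus applied at its EC90 after an EC20 pre-addition; B-score computed on integrated fluorescence ratio after choline addition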
CHT inh conf: CHT inhibitors, confirmation, cell-based, membrane potential dye, duplicate | CHT-expressing cells, choline membrane potential dye; LV-to-AA substituted CHT, HEK293 cells | CHT activity remaining % of control (active compounds read low), % at 10 µM | AID 493221, 2011 | hit rate 70% among 2,400 | shares compounds with CHT inh;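 active means choline transporter activity left, mean of duplicates at 10 µM, below buffer-only control mean minus 3 SD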;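 further: depolarization triggered by choline at its EC90 following an EC20 pre-addition; 0% = hemicholinium-3 full block and 100% = buffer-only control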
HEK293 CHT ctr: membrane potential effects in parental HEK293, counter-screen for CHT inhibitor project, cell-based, membrane potential dye; shares compounds with CHT inh; choline response; active = decrease or increase beyond buffer ±3SD; hit rate 4% among 2,400; AID 493222, 2011; membrane potential ratio readout (active if shifted either direction beyond buffer ±3SD; no single direction) at 10 µM;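 further: parental cells lack the transporter so any hit is non-specific; ratio is peak minus trough fluorescence over baseline after EC90 choline challenge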
Starred values were filed as active, the others as inactive; i = inactive; u = inconclusive; x = no result given. Sampled rows, rich in hits. Any-hit rate of the full collection: about 4.9%.

SMILES | CHT allo act | Hep lipid drop | PHOSPHO1 block | HSF-1 act | HSF1 inhib | CHT inh | CHT inh conf | HEK293 CHT ctr
Cc1ccc(CNc2ncc(-c3ccccc3)n2C)o1 | i | 0 | -24 | 7 | 0 | -5.1* | 34%* | i
Cc1c(NC(=O)C2CC(c3c(F)cccc3Cl)=NO2)c(=O)n(-c2ccccc2)n1C (configuration not stated) | i | 1 | -7 | -8 | -11 | i | x | x
Cc1ccc(S(=O)(=O)CCC(=O)OC(C)C(=O)N2CCc3ccccc32)cc1 (configuration not stated) | i | x | x | 17 | 6 | -7.4* | 37%* | i
CCOc1ccc(/C=C/c2nc(C#N)c(NCCCOC)o2)cc1 | i | -10 | 35 | 30 | 7 | i | x | x
CCOC(=O)N1CCN(S(=O)(=O)N2CCCC(C(=O)NCCCN3CC(C)CC(C)C3)C2)CC1 (configuration not stated) | i | -1 | 20 | -4 | -3 | i | x | x
O=C(CCCN1C(=O)/C(=C/c2cccs2)SC1=S)Nc1cccc(O)c1 | i | -4 | 32 | -8 | -3 | i | x | x
O=C(c1ccc(O)cc1)c1ccc(Cl)cc1 | i | x | 18 | 17 | 2 | -6* | 50%* | i
COc1ccc(NCC(=O)Nc2ccc(Cl)cc2C)c(OC)c1 | i | -11 | 18 | 16 | 11 | i | x | x
COc1ccc(-c2noc(N3CCC(C(=O)Nc4ccc(OC)cc4OC)CC3)n2)cc1 | i | 5 | 23 | -61 | u | -6.6* | i | i
CC1=NN(c2ccc(C)cc2)C(=O)/C1=C\C=C\c1ccccc1 | i | -15 | 4 | 14 | 7 | i | x | x
COc1ccc(NC(=O)c2csc3c2CCCCC3)c(OC)c1 | i | -36 | -10 | 29 | -3 | i | x | x
CS(=O)(=O)N(CC(O)Cn1c2ccccc2c2ccccc21)c1ccccc1 (configuration not stated) | i | x | 9 | -2 | -7 | i | i | i
Cc1ccc(C(=O)NCC(=O)OCC(=O)Nc2ccccc2C#N)s1 | i | -4 | 24 | -2 | -10 | -13* | 65%* | i
CCOC(=O)c1sc(NC(=O)CCN2C(=O)c3cccc([N+](=O)[O-])c3C2=O)c(C(=O)OCC)c1C | i | 25 | 7 | 17 | 0 | -7.4* | 56%* | i
CCOC(=O)c1cccc(NC(=O)Nc2cc(OC)ccc2OC)c1 | i | 20 | 44 | 5 | 3 | i | x | x
Cc1cc(C)nc(SCc2cc(=O)c(OC(=O)c3ccc(Br)o3)co2)n1 | i | -18 | -1 | 3 | -1 | -8.2* | 14%* | i
COc1ccc(N2C(=O)C3CCCN3C2c2cccc(C)c2)cc1Cl (configuration not stated) | i | -5 | -17 | 4 | -4 | i | x | x
O=c1[nH]c2cc3c(cc2cc1CN(CCc1ccccc1)Cc1nnnn1C1CCCC1)OCCO3 | x | x | 1 | 0 | 5 | x | x | x
CCC(=O)N[C@@H]1CC(C(C)(C)NC(=O)CC)CC=C1C (some centres not stated) | i | x | 10 | 15 | 3 | i | x | x
COc1ccc(S(=O)(=O)NC2CCCCCC2)cc1C(N)=O | i | -14 | 24 | -13 | -3 | i | x | x
COc1cc(/C=C2\SC(=S)N(NC(=O)c3ccncc3)C2=O)ccc1O | i | 2 | -48 | -3 | -3 | -9.8* | -0.4%* | -8.5*
Cc1ccc(N2C(N)=NC(N)=NC23CCCC3)c(C)c1 | i | -1 | -34 | -14 | -5 | i | x | x
Cc1cc(C(=O)Cn2ncc(Cl)c(Cl)c2=O)c(C)n1CC(F)(F)F | i | -13 | -6 | -6 | -5 | -5.6* | 44%* | i
Cc1ccccc1N(C)S(=O)(=O)c1ccc2[nH]cc(C(=O)NCC3CCCO3)c(=O)c2c1 (configuration not stated) | i | -9 | 7 | x | x | -7* | 68%* | i
O=[N+]([O-])c1ccc(Cl)c2c1C1C=CCC1C(c1ccccn1)N2 (configuration not stated) | i | -20 | 8 | 29 | 11 | i | x | x
SMILES | CHT allo act | Hep lipid drop | PHOSPHO1 block | HSF-1 act | HSF1 inhib | CHT inh | CHT inh conf | HEK293 CHT ctr
COc1ccc(OCC(=O)Nn2c(-c3cccc(OC)c3)nc3ccccc3c2=O)cc1 | i | -2 | 18 | -7 | 3 | i | x | x
CCc1nn(C(C)C(=O)NC(C)CCc2ccco2)c(=O)c2cc3occc3n12 (configuration not stated) | i | -49 | 11 | 129* | 66 | -5.9* | 49%* | -14*
COc1ccc(C2CC(=O)N3CN(Cc4ccco4)CSC3=C2C#N)cc1 (configuration not stated) | i | x | 58 | 10 | -6 | i | x | x
O=c1cc(-c2ccccc2)c2c(O)cc(O)cc2o1 | i | -1 | 3 | -2 | -13 | -5* | 50%* | i
CC(=O)C1=C(O)C=C(c2ccco2)CC1c1ccco1 (configuration not stated) | i | x | 3 | -2 | -9 | -5.1* | i | i
CCOC(=O)c1cc(S(=O)(=O)NCc2ccco2)cn1C | i | 9 | 14 | -5 | 1 | i | x | x
COC(=O)C1=C(N)Oc2cc(C)n(CCc3ccccc3)c(=O)c2C1c1cccnc1 (configuration not stated) | i | x | 13 | -46 | -26 | -5.2* | 69%* | i
COc1ccc(Cc2nnc(NC(=O)c3ccccc3[N+](=O)[O-])s2)cc1 | i | 10 | 43 | 19 | 4 | -7.1* | 26%* | i
CC(Nc1cc(N2CCNCC2)ccc1[N+](=O)[O-])c1ccccc1 (configuration not stated) | i | 8 | 2 | u | 8 | -6.4* | 35%* | 2.7*
Cc1ccc[n+](CC(=O)c2ccc(-c3ccccc3)cc2)c1 | i | -17 | -27 | -12 | -8 | -11* | i | i
Clc1ccc2c(N/N=C/c3cccc(Br)c3)ccnc2c1 | i | 7 | -18 | 28 | 8 | i | x | x
CCOCCCNC(=O)c1ccc(/C=C2\Oc3ccccc3N(C)C2=O)cc1 | i | 10 | 16 | 1 | 1 | i | x | x
Cc1c(C(=O)O)sc2nc(/C=C/c3cccc(O)c3)[nH]c(=O)c12 | i | 0 | -1 | 19 | 5 | i | x | x
